# Legend:
# Assay type in all cases: functional
# Aspergillus flavus = assay: Antifungal activity against Aspergillus flavus
# Summary of the method: (§1)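 MIC determined in 96-well plates. 1-mm diameter mycelial pieces were incubated in Czapek Dox minimal medium across a range of compound concentrations, and the MIC was read from mycelial growth.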
# Alternaria brassicicola = assay: Antifungal activity against Alternaria brassicola; summary of the method: as §1
# Alternaria brassicae = assay: Antifungal activity against Alternaria brassicae; summary of the method: as §1
# Radish = assay: Effect on growth of Raphanus sativus assessed as length of hypocotyl at 50 ug/mL by seed germination assay
# [1] = test system: Simplicillium lamellicola; assay: Antifungal activity against Verticillium lamellicola; summary of the method: as §1
# Fusarium oxysporum = assay: Antifungal activity against Fusarium oxysporum; summary of the method: as §1
Compound,MIC (Aspergillus flavus),MIC (Alternaria brassicicola),MIC (Alternaria brassicae),MIC [1],MIC (Fusarium oxysporum),Activity (Radish)
CO/C=C(/C(=O)OC)c1cc(Cl)ccc1Cn1cc(S(=O)(=O)c2ccc(C)cc2)nn1,500 µg/mL,500 µg/mL,400 µg/mL,500 µg/mL,500 µg/mL,30.7 mm
CO/C=C(/C(=O)OC)c1cc(Cl)ccc1Cn1cc(-c2ccccc2C=O)nn1,1500 µg/mL,1000 µg/mL,1000 µg/mL,1000 µg/mL,1000 µg/mL,25 mm
CO/C=C(/C(=O)OC)c1ccccc1Oc1cc(Oc2ccccc2C#N)ncn1 [AZOXYSTROBIN],,,,,,2 mm

# The next lines start with results.
MIC (Aspergillus flavus),MIC (Alternaria brassicicola),MIC (Alternaria brassicae),MIC [1],MIC (Fusarium oxysporum),Compound,Activity (Radish)
> 1500 µg/mL,1000 µg/mL,1000 µg/mL,1500 µg/mL,1000 µg/mL,CO/C=C(/C(=O)OC)c1cc(Cl)ccc1Cn1cc(-c2ccccc2)nn1,18.8 mm
4 µg/mL,4 µg/mL,4 µg/mL,4 µg/mL,4 µg/mL,C#CS(=O)(=O)c1ccc(C)cc1,56.2 mm
> 1500 µg/mL,1000 µg/mL,1000 µg/mL,1500 µg/mL,1500 µg/mL,CO/C=C(/C(=O)OC)c1cc(Cl)ccc1Cn1cc(C2=CCCCC2)nn1,14 mm
